Experimental data as given in paper PMC7103123 (Toxicology and Applied Pharmacology, 2017).

Legend:
[1] = tested on: Na^+/K^+-ATPase; experiment: Na^+/K^+-ATPase protein level in ST cells; type: cell-based, swine; details: Fig. 4D-a
[2] = tested on: TGEV; experiment: Effect of Na^+/K^+-ATPase activators on TGEV activity in ST cells; type: cell-based, porcine transmissible gastroenteritis virus; details: Fig. 4D-b
[3] = tested on: TGEV; experiment: Anti-TGEV IC50 of cardenolides alone or combined with aldosterone or Db cAMP; type: cell-based, porcine transmissible gastroenteritis virus; details: Fig. 4D-c
[4] = Cytotoxicity assay in TGEV infected ST cells; type: cell-based, swine; details: swine
How it was run: (§1)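 Cytotoxicity is measured in TGEV-infected ST cells in parallel with the immunofluorescence replication assay, with compound pretreatment for 1 h. CC50 is read at 6 h.p.i. Means ± S.D. come from 3–5 independent experiments, each in duplicate.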

[5] = tested on: TGEV; experiment: Cytopathic effect assay in TGEV infected ST cells; type: cell-based, porcine transmissible gastroenteritis virus; details: 1 μM, TGEV 3.5 MOI, 18 h.p.i.
How it was run: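 ST cells are pretreated with test compound for 1 h, then TGEV-infected at MOI 3.5, with mock-infected controls. At 18 h.p.i., cytopathic effect (rounding, enlargement, syncytia, detachment) is scored and viability is measured by MTS. Survival is compared with vehicle-treated infected cells by Student t-test. Three independent experiments.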

[6] = tested on: caspase-3 activation in TGEV infected ST cells; experiment: Western blot for TGEV induced caspase-3 activation in ST cells; type: cell-based, swine; details: 1 μM, 18 h.p.i.
How it was run: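 TGEV-infected swine testicular (ST) cells were treated with test compound at the indicated concentrations and harvested at 18 h post-infection. Lysates were analysed by western blot with antibodies against caspase-3 to detect its activation, plus TGEV N protein and β-actin as the loading control. A reference anti-TGEV compound served as the positive control.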

[7] = tested on: TGEV N protein; experiment: Western analysis for TGEV N protein expression in infected ST cells; type: cell-based, porcine transmissible gastroenteritis virus
How it was run: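 Western blot for TGEV N protein in infected ST cells. In the titer-linked set, compound is added 1 h before TGEV (0.01 MOI), with 22 h incubation at 37 °C. Adherent cells are harvested for blotting while supernatants go to titration. Three or more independent experiments.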

[8] = tested on: ST cells; experiment: Cytotoxicity assay in TGEV infected ST cells; type: cell-based, swine; details: read-out: ST CC50; cytotoxicity in TGEV infected ST cells at 6 h.p.i.
How it was run: as §1

## CCCC(=O)Nc1ncnc2c1ncn2[C@@H]1O[C@@H]2COP(=O)([O-])O[C@H]2[C@H]1OC(=O)CCC.[Na+] [Db cAMP, N6,2′-O-Dibutyryladenosine 3′,5′-cyclic monophosphate sodium salt]
[1]
  Na^+/K^+-ATPase protein level in ST cells: moderately augmented
[2]
  infectivity of TGEV: increased the infectivity
[3]
  effect on anti-TGEV activity of cardenolides: able to antagonize

## COc1cc2c3c(c4cc(OC)c(OC)cc4c2cc1OC)CN1CCC[C@@H]1C3 [Tylophorine]
[4]
  CC50 at 6 h post infection: > 10 µM
[5]
  protection against cytopathic effect: displayed protection

## C[C@H]1O[C@@H](O[C@H]2[C@@H](O)C[C@H](O[C@H]3[C@@H](O)C[C@H](O[C@H]4CC[C@@]5(C)[C@H](CC[C@@H]6[C@@H]5C[C@@H](O)[C@]5(C)[C@@H](C7=CC(=O)OC7)CC[C@]65O)C4)O[C@@H]3C)O[C@@H]2C)C[C@H](O)[C@@H]1O [Digoxin, digoxin]
[4]
  CC50 at 6 h post infection: > 10 µM

## C[C@H]1O[C@@H](O[C@H]2[C@@H](O)C[C@H](O[C@H]3[C@@H](O)C[C@H](O[C@H]4CC[C@@]5(C)[C@H](CC[C@@H]6[C@@H]5CC[C@]5(C)[C@@H](C7=CC(=O)OC7)CC[C@]65O)C4)O[C@@H]3C)O[C@@H]2C)C[C@H](O)[C@@H]1O [Digitoxin, digitoxin]
[4]
  CC50 at 6 h post infection: > 10 µM
[6]
  protection against caspase-3 activation: strong protection

## C[C@@H]1O[C@@H](O[C@H]2C[C@@H](O)[C@]3(CO)[C@H]4[C@H](O)C[C@]5(C)[C@@H](C6=CC(=O)OC6)CC[C@]5(O)[C@@H]4CC[C@]3(O)C2)[C@H](O)[C@H](O)[C@H]1O [Ouabain, ouabain]
[4]
  CC50 at 6 h post infection: > 10 µM
[6]
  protection against caspase-3 activation: strong protection

## CO[C@H]1C[C@H](O[C@H]2CC[C@@]3(C)[C@H](CC[C@@H]4[C@@H]3CC[C@]3(C)[C@@H](C5=CC(=O)OC5)[C@@H](OC(C)=O)C[C@]43O)C2)O[C@@H](C)[C@@H]1O [Oleandrin, oleandrin]
[7]; TGEV 0.01 MOI, 22 h.p.i. (Fig. 3B)
  N protein expression in TGEV infected ST cells: dose dependant manner
[7]; various doses (Fig. 1D)
  N protein expression by western analyses in TGEV infected ST cells: dose dependent manner of decreases
[4]
  CC50 at 6 h post infection: > 10 µM
[6]
  protection against caspase-3 activation: strong protection

## Reevesioside I /epi-Reevesioside I
[8]
  CC50: > 50 µM

## C[C@]12CC[C@H](O)C[C@H]1CC[C@@H]1[C@@H]2CC[C@]2(C)[C@@H](C3=CC(=O)OC3)CC[C@]12O [Digitoxigenin, digitoxigenin]
[4]
  CC50 at 6 h post infection: > 10 µM

## Reevesioside E
[8]
  CC50: > 50 µM

## Reevesioside F
[8]
  CC50: > 10 µM
[6]
  protection against caspase-3 activation: strong protection

## Reevesioside C
[8]
  CC50: > 50 µM

## C[C@]12CCC(=O)C=C1CC[C@@H]1[C@@H]2[C@@H](O)C[C@]2(C=O)[C@@H](C(=O)CO)CC[C@@H]12 [Aldosterone, aldosterone]
[1]
  Na^+/K^+-ATPase protein level in ST cells: moderately augmented
[2]
  infectivity of TGEV: increased the infectivity
[3]
  effect on anti-TGEV activity of cardenolides: able to antagonize

## Reevesioside H /epi-Reevesioside H
[8]
  CC50: > 50 µM

## Reevesioside B
[8]
  CC50: > 50 µM

## Reevesioside D
[8]
  CC50: > 50 µM
